In ChEMBL document CHEMBL5058577, “EUbOPEN Chemogenomics Library 2 (Multiplex)” (2022):

System: U2OS
Assay: Multiplex assay against U2OS
Assay type: toxicity, cell-based
Conditions: human
In short: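 On a CQ1 microscope at 37°C and 5% CO2, live cells were imaged after compound addition. They had been stained at seeding with Hoechst33342, BioTracker Green Microtubule Cytoskeleton Dye, MitoTracker Red and Annexin V Alexa Fluor 680. CellPathfinder machine-learning gating assigned cells to Hoechst high-intensity objects or normal cells, normal cells to healthy, pyknosed or fragmented nuclei, and pyknosed cells to mitotic or apoptotic. Tubulin, mitochondrial-mass and membrane-permeability phenotypes are per cents of healthy-nucleus cells.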

[1] = 12 h, 1 µM, compound concentration 1 uM, replicate 1
[2] = 12 h, 1 µM, compound concentration 1 uM, replicate 2
[3] = 12 h, 10 µM, compound concentration 10 uM, replicate 1
[4] = 12 h, 10 µM, compound concentration 10 uM, replicate 2
[5] = 24 h, 1 µM, compound concentration 1 uM, replicate 1
[6] = 24 h, 1 µM, compound concentration 1 uM, replicate 2
[7] = 24 h, 10 µM, compound concentration 10 uM, replicate 1
[8] = 24 h, 10 µM, compound concentration 10 uM, replicate 2
[9] = 48 h, 1 µM, compound concentration 1 uM, replicate 1
[10] = 48 h, 1 µM, compound concentration 1 uM, replicate 2
[11] = 48 h, 10 µM, compound concentration 10 uM, replicate 1
[12] = 48 h, 10 µM, compound concentration 10 uM, replicate 2

## Cc1ccc(/C(=C\CN2CCCC2)c2ccccn2)cc1 [TRIPROLIDINE]
[1]
  Population Apoptotic (%): 85%
  Population Fragmented Nuclei (%): 29%
  Population Healthy Nuclei (%): 61%
  Population Hoechst High Intensity Objects (%): 2%
  Population Membrane Permeable-Phenotype (%): 4%
  Population Mitochondria Different-Phenotype (%): 2%
  Population Mitotic Cells (%): 15%
  Population Normal (%): 97%
  Population Pyknosed Nuclei (%): 8%
  Population Tubulin-Different-Phenotype (%): 1%
  Total Cell Count: 244
[2]
  Population Fragmented Nuclei (%): 18%
  Population Healthy Nuclei (%): 70%
  Population Hoechst High Intensity Objects (%): 3%
  Population Membrane Permeable-Phenotype (%): 6%
  Population Mitochondria Different-Phenotype (%): 1%
  Population Mitotic Cells (%): 14%
  Population Normal (%): 96%
  Population Pyknosed Nuclei (%): 11%
  Population Tubulin-Different-Phenotype (%): 5%
  Total Cell Count: 126
[3]
  Population Apoptotic (%): 87%
  Population Fragmented Nuclei (%): 25%
  Population Healthy Nuclei (%): 64%
  Population Hoechst High Intensity Objects (%): 3%
  Population Membrane Permeable-Phenotype (%): 29%
  Population Mitochondria Different-Phenotype (%): 23%
  Population Mitotic Cells (%): 12%
  Population Normal (%): 96%
  Population Pyknosed Nuclei (%): 9%
  Population Tubulin-Different-Phenotype (%): 24%
  Total Cell Count: 264
[4]
  Population Apoptotic (%): 75%
  Population Fragmented Nuclei (%): 15%
  Population Healthy Nuclei (%): 77%
  Population Hoechst High Intensity Objects (%): 0%
  Population Membrane Permeable-Phenotype (%): 14%
  Population Mitochondria Different-Phenotype (%): 18%
  Population Mitotic Cells (%): 25%
  Population Normal (%): 99%
  Population Pyknosed Nuclei (%): 7%
  Population Tubulin-Different-Phenotype (%): 15%
  Total Cell Count: 114
[5]
  Population Apoptotic (%): 89%
  Population Fragmented Nuclei (%): 23%
  Population Healthy Nuclei (%): 66%
  Population Hoechst High Intensity Objects (%): 1%
  Population Membrane Permeable-Phenotype (%): 4%
  Population Mitochondria Different-Phenotype (%): 3%
  Population Mitotic Cells (%): 10%
  Population Normal (%): 98%
  Population Pyknosed Nuclei (%): 9%
  Population Tubulin-Different-Phenotype (%): 2%
  Total Cell Count: 297
[6]
  Population Apoptotic (%): 81%
  Population Fragmented Nuclei (%): 20%
  Population Healthy Nuclei (%): 68%
  Population Hoechst High Intensity Objects (%): 4%
  Population Membrane Permeable-Phenotype (%): 9%
  Population Mitochondria Different-Phenotype (%): 6%
  Population Mitotic Cells (%): 18%
  Population Normal (%): 96%
  Population Pyknosed Nuclei (%): 11%
  Population Tubulin-Different-Phenotype (%): 5%
  Total Cell Count: 150
[7]
  Population Apoptotic (%): 75%
  Population Fragmented Nuclei (%): 27%
  Population Healthy Nuclei (%): 62%
  Population Hoechst High Intensity Objects (%): 2%
  Population Membrane Permeable-Phenotype (%): 12%
  Population Mitochondria Different-Phenotype (%): 15%
  Population Mitotic Cells (%): 24%
  Population Normal (%): 97%
  Population Pyknosed Nuclei (%): 10%
  Population Tubulin-Different-Phenotype (%): 8%
  Total Cell Count: 320
[8]
  Population Apoptotic (%): 78%
  Population Fragmented Nuclei (%): 19%
  Population Healthy Nuclei (%): 70%
  Population Hoechst High Intensity Objects (%): 1%
  Population Membrane Permeable-Phenotype (%): 11%
  Population Mitochondria Different-Phenotype (%): 13%
  Population Mitotic Cells (%): 21%
  Population Normal (%): 98%
  Population Pyknosed Nuclei (%): 9%
  Population Tubulin-Different-Phenotype (%): 6%
  Total Cell Count: 149
[9]
  Population Apoptotic (%): 86%
  Population Fragmented Nuclei (%): 17%
  Population Healthy Nuclei (%): 73%
  Population Hoechst High Intensity Objects (%): 2%
  Population Membrane Permeable-Phenotype (%): 3%
  Population Mitochondria Different-Phenotype (%): 3%
  Population Mitotic Cells (%): 13%
  Population Normal (%): 97%
  Population Pyknosed Nuclei (%): 9%
  Population Tubulin-Different-Phenotype (%): 3%
  Total Cell Count: 398
[10]
  Population Apoptotic (%): 76%
  Population Healthy Nuclei (%): 75%
  Population Hoechst High Intensity Objects (%): 3%
  Population Membrane Permeable-Phenotype (%): 5%
  Population Mitotic Cells (%): 23%
  Population Normal (%): 96%
  Population Pyknosed Nuclei (%): 6%
  Population Tubulin-Different-Phenotype (%): 4%
  Total Cell Count: 209
[11]
  Population Apoptotic (%): 86%
  Population Fragmented Nuclei (%): 24%
  Population Healthy Nuclei (%): 65%
  Population Hoechst High Intensity Objects (%): 2%
  Population Membrane Permeable-Phenotype (%): 11%
  Population Mitochondria Different-Phenotype (%): 8%
  Population Mitotic Cells (%): 13%
  Population Normal (%): 97%
  Population Pyknosed Nuclei (%): 9%
  Population Tubulin-Different-Phenotype (%): 7%
  Total Cell Count: 453
[12]
  Population Apoptotic (%): 89%
  Population Fragmented Nuclei (%): 15%
  Population Healthy Nuclei (%): 74%
  Population Hoechst High Intensity Objects (%): 4%
  Population Membrane Permeable-Phenotype (%): 9%
  Population Mitotic Cells (%): 10%
  Population Normal (%): 95%
  Population Tubulin-Different-Phenotype (%): 6%
  Total Cell Count: 203
